# PubChem BioAssay AID651999 (Sanford-Burnham Center for Chemical Genomics, 2013)
# In all, about 360,000 compounds went through this assay and about 1,400 (0.39%) were called active. The sample as a whole holds a higher share of actives than the screen did. A number with no mark means an inactive call.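 The calls were made as follows: active = pattern-corrected inhibition above about 35%, with an unprinted fluorescence ratio check between 0.5 and 1.5 (limit read from the data, passing the limit was not always enough); inactive = the rest.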
# Target: COP9 signalosome complex subunit 5 (Homo sapiens) (UniProt Q92905)
# Test: CSN5 deneddylase inhibitors on cullin-RING ligase – biochemical, fluorescence polarization, uHTS, primary screen (AID 651999);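 also: 0% = enzyme with substrate and 100% = substrate without enzyme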
# Settings: Purified CSN, SCF-Nedd8-OG deneddylation, at 12.5 µM, stronger effect = higher value
# How it was run: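 Test system: Human Csn5 produced in HEK293T cells | Compound: 12.5 µM single point | Times: 90 min, room temperature | Signal: Fluorescence polarization readout | Read-out basis: % inhibition of substrate cleavage by Csn5 | Controls: no-enzyme wells high, enzyme-with-substrate wells low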
# Sequence of COP9 signalosome complex subunit 5 (Homo sapiens) (Q92905 whole entry, looked up, one chain of several): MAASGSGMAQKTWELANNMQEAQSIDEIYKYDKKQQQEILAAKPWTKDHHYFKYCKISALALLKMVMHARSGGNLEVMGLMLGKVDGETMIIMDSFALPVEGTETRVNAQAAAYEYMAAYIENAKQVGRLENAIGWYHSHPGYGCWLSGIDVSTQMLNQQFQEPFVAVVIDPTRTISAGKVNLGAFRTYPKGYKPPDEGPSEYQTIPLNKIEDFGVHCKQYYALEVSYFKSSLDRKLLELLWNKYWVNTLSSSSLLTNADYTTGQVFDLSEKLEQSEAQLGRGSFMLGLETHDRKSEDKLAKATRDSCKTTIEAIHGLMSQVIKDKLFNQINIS
row,Structure (SMILES),inhibition
1,CC(C)C1CC2=C(C(=O)OC(C)(C)O2)C(c2ccc(F)cc2)O1 (stereo unspecified),2.3%
2,O=C(COc1ccc2c(C(F)(F)F)cc(=O)oc2c1)Nc1ccc2c(c1)OCCO2,187% (active)
3,Cc1cc2nc(-c3ccco3)c(Cc3cccc(F)c3)n2c(C)c1Br,38.5% (active)
4,CCSc1nc(C)c(CCOc2cccc(C)c2)c(=O)[nH]1,-18.6%
5,Cc1cccc(N2CCN(C(=O)/C=C/c3ccco3)CC2)c1C,-6.8%
6,O=C(Nc1ccc(Br)cc1)c1cc(S(=O)(=O)Nc2ccccn2)ccc1Cl,-4.77%
7,CC1CCN(S(=O)(=O)c2ccc(S(=O)(=O)NCc3ccco3)cc2)CC1,0.01%
8,CN1CCN(CCCNC(=O)c2ccc(/C=C3\Oc4ccccc4N(Cc4ccc(Cl)cc4)C3=O)cc2)CC1,119% (active)
9,CC(=O)NS(=O)(=O)c1ccc(NC(=O)/C=C/c2ccccc2Cl)cc1,4.02%
10,Cc1cc(N(C)C)cc(C)[n+]1[O-],-2.98%
11,CCCCC(c1nnnn1CS(=O)(=O)c1ccc(C)cc1)N1CCC(C(N)=O)CC1 (stereo unspecified),-2.76%
12,Cc1cc(O)c(Sc2ccccc2)c(=O)o1,0.39%
13,Cc1cc(C)c(S(=O)(=O)NCC(c2ccc3c(c2)OCO3)N2CCOCC2)c(C)c1 (stereo unspecified),4.99%
14,Cc1sc2ncnc(SCC(=O)NC3CCS(=O)(=O)C3)c2c1C (stereo unspecified),-1.73%
15,N#Cc1c(NC(=O)CCCN2C(=O)c3ccccc3C2=O)oc(-c2ccccc2)c1-c1ccccc1,-3.56%
16,Cc1cccc(NS(=O)(=O)c2cccc(C(=O)NNC(=O)c3ccccc3O)c2)c1,-6.82%
17,O=C(Nc1cc2c3c(c1)C1CCCC1CN3CC1CCCC21)c1ccc([N+](=O)[O-])cc1 (stereo unspecified),-4.37%
18,O=C(NCc1ccccc1)C1=C[C@@H](c2ccc(C(F)(F)F)cc2)C[C@@H](OCc2ccc(CO)cc2)O1,4.14%
19,COc1cccc(CN(C)CC(=O)Nc2sc3c(c2C#N)CCC3)c1,4.05%
20,CCCSc1nc2[nH]ncc2c(=O)[nH]1,0.78%
21,Cc1cccc(NC(=O)C2CC(=O)OC23CCCC3)c1 (stereo unspecified),-1.93%
22,O=C(O)CC/C(=N\NC(=O)c1ccc(F)cc1)c1ccc(Br)cc1,51.7% (active)
23,O=C(CC1Oc2ccccc2NC1=O)NCCCN1CCN(Cc2ccccc2)CC1 (stereo unspecified),-8.5%

row,Structure (SMILES),inhibition
1,COc1ccccc1NC(=O)CCSc1nnc(-c2ccc(O)cc2)o1,-8.49%
2,O=C(CCN1C(=O)COc2ccccc21)NCCCN1CCN(c2ccc(F)cc2)CC1,-4.53%
3,COc1ccc(C(c2nnnn2C2CCCC2)N2CCN(C/C=C/c3ccccc3)CC2)cc1 (stereo unspecified),-3.45%
4,O=C(CC1SC(N2CCOCC2)=NC1=O)Nc1ccccc1F (stereo unspecified),-4.57%
5,CC1CC(C)CN(C(=O)CCNC(=O)Cn2cnc3ccccc3c2=O)C1 (stereo unspecified),-0.46%
6,CC1CCCN(C(=O)Cn2c(=O)oc3cc(S(=O)(=O)N4CCCCC4C)ccc32)C1 (stereo unspecified),-0.78%
7,O=C(NCC1CCCO1)/C(=C/c1ccc(Cl)cc1)NC(=O)c1ccccc1 (stereo unspecified),-2.86%
8,O=C(O)C(c1ccccc1)N1C(=O)/C(=C\c2ccc(-c3cccc(Cl)c3)o2)SC1=S (stereo unspecified),93.7% (active)
9,CCOc1ccc(NS(=O)(=O)c2ccc(C)c(C(N)=O)c2)cc1,8.11%
10,CCCCCCCC1(C)NC(=O)N(CC(=O)Nc2cc(C)on2)C1=O (stereo unspecified),-7.92%
11,Cc1cc(O)c(C(=O)/C=C/c2c(F)c(F)c(F)c(F)c2F)c(=O)o1,43.9% (active)
12,CCCC/C=C/c1cccc2nncn12,-1.69%
13,O=C(CCC(=O)N1CCCC1)Nc1ccc([N+](=O)[O-])cc1,-2.97%
14,O=C(Nc1ccc(N2CCN(C(=O)c3cccs3)CC2)cc1)c1cccnc1Cl,-0.71%
15,CSCc1ccc(C(=O)Nc2cc(C)cc(C)c2)cc1,-3.14%
16,COc1ccc(Nc2cc(Sc3ccc(OC)cc3)ncn2)cc1,-0.7%
17,COc1ccc(N2CCN(C(=O)CNS(=O)(=O)c3ccc(C)c(C)c3)CC2)cc1,-4.8%
18,C=CCC1=C/C(=C\c2c(N)n3nc(CC(=O)N4CCOCC4)sc3nc2=O)C=C(OC)C1=O,72.5% (active)
19,CCCNC(=O)C1(C)CCCN(Cc2cccc(C(F)(F)F)c2)C1 (stereo unspecified),1.08%
20,Cc1ccc(-n2nc3ccc(NC(=O)/C=C/c4ccco4)cc3n2)cc1C,62.3% (active)
21,C=CC(=O)Nc1ccc(Nc2ccnc(Nc3ccc(N4CCN(C)CC4)cc3)n2)cc1,103% (active)
22,COc1cc(/C=N\NC(=O)c2nonc2N)c(OC)cc1Br,3.66%
23,COc1ccc(CCNC2=CC(=O)CC(C)(C)C2)cc1,-5.48%
